Source: ChEMBL document CHEMBL1126663, “Purine 2'-deoxy-2'-fluororibosides as antiinfluenza virus agents” (J Med Chem, 1993)

What was measured:
[1] = Cytotoxicity in uninfected dog kidney (MDCK) cells.; format: cell-based; settings: Canis lupus familiaris
Procedure, shortened: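 Dividing MDCK cells seeded at 2 × 10^4 cells/well in 24-well plates; compound added to growth medium at various concentrations. Cell growth compared with untreated controls over 4 days incubation (3-4 cell doublings).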

Influenza A virus = test: Antiviral activity against Influenza virus (A/Sweden/3/50/ (H1N1)) in dog kidney (MDCK) cells expressed.; format: functional, organism-based
Procedure, shortened: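 Plaque reduction assay. Confluent MDCK monolayers were infected with 50-150 PFU in the presence of compound, then overlaid with nutrient agarose containing 0.1 µg/mL trypsin, 100 µg/mL DEAE-dextran and compound. After 3-4 days at 36 °C, cells were formalin-fixed and methyl violet-stained, and plaques were counted as % of the untreated infected control, in triplicate. IC50 came from mean-versus-log concentration curves.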

SMILES | IC50 [1] [µM] | IC50 (Influenza A virus) [µM]
CCOc1ncnc2c1ncn2[C@@H]1O[C@H](CO)[C@@H](O)[C@H]1F | > 500 | > 100
Nc1nc(NC2CC2)c2ncn([C@@H]3O[C@H](CO)[C@@H](O)[C@H]3F)c2n1 | > 500 | 72
CSc1ncnc2c1ncn2[C@@H]1O[C@H](CO)[C@@H](O)[C@H]1F | > 500 | > 100
CCCOc1nc(N)nc2c1ncn2[C@@H]1O[C@H](CO)[C@@H](O)[C@H]1F | > 500 | 36
Cc1nc(N)c2ncn([C@@H]3O[C@H](CO)[C@@H](O)[C@H]3F)c2n1 | > 500 | > 100
CSc1nc(N)nc2c1ncn2[C@@H]1O[C@H](CO)[C@@H](O)[C@H]1F | > 500 | > 100
Nc1nc(I)c2ncn([C@@H]3O[C@H](CO)[C@@H](O)[C@H]3F)c2n1 | 300 | 23
Cc1nc(N)nc2c1ncn2[C@@H]1O[C@H](CO)[C@@H](O)[C@H]1F | > 500 | > 100
CCOc1nc(N)nc2c1ncn2[C@@H]1O[C@H](CO)[C@@H](O)[C@H]1F | > 500 | 29
COc1ncnc2c1ncn2[C@@H]1O[C@H](CO)[C@@H](O)[C@H]1F | > 500 | > 100
Nc1ncc2ncn([C@@H]3O[C@H](CO)[C@@H](O)[C@H]3F)c2n1 | > 500 | > 100
Nc1ncnc2c1ncn2[C@@H]1O[C@H](CO)[C@@H](O)[C@H]1F [2'-BETA-FLUORO-2',3'-DEOXYADENOSINE] | 320 | 52
COc1nc(N)nc2c1ncn2[C@@H]1O[C@H](CO)[C@@H](O)[C@H]1F | > 500 | 16
Nc1nc(N)c2ncn([C@@H]3O[C@H](CO)[C@@H](O)[C@H]3F)c2n1 | > 500 | 15
COc1nc(N)c2ncn([C@@H]3O[C@H](CO)[C@@H](O)[C@H]3F)c2n1 | > 500 | > 100
OC[C@H]1O[C@@H](n2cnc3c(NC4CC4)ncnc32)[C@H](F)[C@@H]1O | > 500 | > 100
OC[C@H]1O[C@@H](n2cnc3c(O)ncnc32)[C@H](F)[C@@H]1O | > 500 | > 100
Nc1nc(F)nc2c1ncn2[C@@H]1O[C@H](CO)[C@@H](O)[C@H]1F | 120 | > 100
Nc1nc(Cl)c2ncn([C@@H]3O[C@H](CO)[C@@H](O)[C@H]3F)c2n1 | > 500 | 17
